Test results published in ChEMBL document CHEMBL1158037, “Taraxasterane- and ursane-type triterpenes from Nerium oleander and their biological activities” (J Nat Prod, 2006).

Assays:
[1] = Cytotoxicity against human WI38 cells by WST-8 assay; type: cell-based; conditions: WI-38
In short: (§1)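 Growth inhibition of WI-38, VA-13 and HepG2 cells, with Taxol and ADM as positive controls; IC50 taken as concentration giving 50% growth inhibition.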

[2] = Cytotoxicity against human Hep G2 by WST-8 assay; type: functional; conditions: HepG2; in short: as §1
[3] = tested on: A549; test: Antiinflammatory activity in human A549 cells assessed as inhibition of ICAM1 induction pretreated for 1 hr before IL1alpha challenge and incubated for 6 hrs in presence of IL1alpha; type: functional, cell-based
In short: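 A549 cells (human lung carcinoma, used as endothelial model) exposed to a range of compound concentrations for 1 h, then IL-1α added and culture continued 6 h. ICAM-1 measured by primary and secondary antibodies plus enzyme substrate, absorbance at 415 nm. Triplicate cultures; IC50 reported.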

[4] = tested on: A549; test: Cytotoxicity against human A549 cells after 24 hrs by MTT assay; type: functional, cell-based; conditions: A549, 24 h
In short: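 A549 cells incubated 24 h with serial dilutions of compound; viability (%) by MTT used to derive IC50. Triplicate cultures.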

[5] = tested on: WI-38 VA13; test: Cytotoxicity against human VA-13 cells by WST-8 assay; type: functional, cell-based; in short: as §1

IC50 [3]	Structure (SMILES)	IC50 [1]	IC50 [2]	IC50 [4]	IC50 [5]
> 316 µM	C[C@H]1[C@@H]2[C@H]3CC[C@@H]4[C@@]5(C)CC[C@H](O)C(C)(C)[C@@H]5CC[C@@]4(C)[C@]3(C)CC[C@@]23C=C[C@]1(C)OC3	83.8 µM	155 µM	> 316 µM	111 µM
158 µM	C[C@H]1[C@H](C)CC[C@]2(C=O)CC[C@]3(C)C(=CC[C@@H]4[C@@]5(C)CC[C@H](O)C(C)(C)[C@@H]5CC[C@]43C)[C@H]12	94.7 µM	99 µM	205 µM	85.4 µM
80 µM	CO[C@H]1O[C@@]2(C)CC[C@@]13CC[C@]1(C)[C@H](CC[C@@H]4[C@@]5(C)CC[C@H](O)C(C)(C)[C@@H]5CC[C@]41C)[C@H]3[C@@H]2C	11.8 µM	10.3 µM	76 µM	11.7 µM
> 316 µM	C[C@H]1[C@H](C)CC[C@]2(O)CC[C@]3(C)C(=CC[C@@H]4[C@@]5(C)CC[C@H](O)C(C)(C)[C@@H]5CC[C@]43C)[C@H]12	20.1 µM	21.1 µM	> 316 µM	108 µM
